According to ChEMBL document CHEMBL3632461 (J Med Chem, 2015):

Key:
[1] = Plasma clearance in cynomolgus monkey at 1 mg/kg, iv and 3 or 5 mg/kg, po; format: ADME, organism-based, Macaca fascicularis
Procedure, shortened: (§1)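 Male CD-1 mice (25−35 g), cannulated Wistar-Han rats (250 g), beagle dogs (12 kg) and cynomolgus monkeys (7 kg), fasted overnight and fed 1.0 or 2.0 h after dosing. iv 1 mg/kg in saline or 12% sulfobutyl ether β-cyclodextrin; po 3 or 5 mg/kg in 0.5% methylcellulose. Parameters calculated from plasma concentration−time data; mean ± SD for n = 3, individual values for n = 2.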

[2] = Elimination half life in CD-1 mouse at 1 mg/kg, iv and 3 or 5 mg/kg, po; format: ADME, organism-based; conditions: in vivo; procedure, shortened: as §1
[3] = Tmax in CD-1 mouse at 3 or 5 mg/kg, po; format: ADME, organism-based; conditions: in vivo
Procedure, shortened: (§2)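 Male animals (CD-1 mice 25−35 g, cannulated Wistar-Han rats 250 g, beagle dogs 12 kg, cynomolgus monkeys 7 kg), fasted overnight and fed 1.0 or 2.0 h after dosing, water ad libitum. Oral dose 3 or 5 mg/kg in 0.5% methylcellulose. Parameters calculated from plasma concentration−time data; mean ± SD for n = 3, individual values for n = 2.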

[4] = Tmax in cynomolgus monkey at 3 or 5 mg/kg, po; format: ADME, organism-based, Macaca fascicularis; conditions: in vivo; procedure, shortened: as §2
[5] = Fraction unbound in mouse plasma at 2 uM by equilibrium dialysis method; format: ADME, cell-free
Procedure, shortened: (§3)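 Compound at 2 μM in mouse, rat, dog, monkey or human plasma; unbound fraction measured by equilibrium dialysis and reported as a mean.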

[6] = Fraction unbound in dog plasma at 2 uM by equilibrium dialysis method; format: ADME, cell-free, Canis lupus familiaris; procedure, shortened: as §3
Cytochrome P450 2B6 [7] = target: T1, Cytochrome P450 2B6 (Homo sapiens, UniProt P20813); assay: Reversible inhibition of CYP2B6 bupropion hydroxylase activity in human liver microsomes by LC-MS/MS analysis; format: ADME
T1 sequence (P20813 whole entry): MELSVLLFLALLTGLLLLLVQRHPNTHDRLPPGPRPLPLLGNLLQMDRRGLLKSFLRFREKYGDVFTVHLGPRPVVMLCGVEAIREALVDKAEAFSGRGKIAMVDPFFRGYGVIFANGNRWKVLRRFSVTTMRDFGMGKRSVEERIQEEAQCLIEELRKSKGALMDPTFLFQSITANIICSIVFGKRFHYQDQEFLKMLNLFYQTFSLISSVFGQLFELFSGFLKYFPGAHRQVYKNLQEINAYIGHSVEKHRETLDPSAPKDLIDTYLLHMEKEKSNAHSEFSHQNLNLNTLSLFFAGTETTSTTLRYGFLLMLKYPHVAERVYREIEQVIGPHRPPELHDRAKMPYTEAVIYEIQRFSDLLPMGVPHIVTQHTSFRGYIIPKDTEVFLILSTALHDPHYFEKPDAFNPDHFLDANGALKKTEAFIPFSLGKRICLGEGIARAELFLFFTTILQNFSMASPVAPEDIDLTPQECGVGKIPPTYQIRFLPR
Procedure, shortened: (§4)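 Reversible inhibition of the major CYP enzymes tested in human liver microsomes using established protocols.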

Cytochrome P450 3A4 [8] = target: T2, Cytochrome P450 3A4 (Homo sapiens, UniProt P08684); assay: Reversible inhibition of CYP3A4 in human liver microsomes by LC-MS/MS analysis; format: ADME; procedure, shortened: as §4
Cytochrome P450 1A2 = target: T3, Cytochrome P450 1A2 (Homo sapiens, UniProt P05177); assay: Time-dependent inhibition of CYP1A2 in human liver microsomes; format: ADME
T3 sequence (P05177 whole entry): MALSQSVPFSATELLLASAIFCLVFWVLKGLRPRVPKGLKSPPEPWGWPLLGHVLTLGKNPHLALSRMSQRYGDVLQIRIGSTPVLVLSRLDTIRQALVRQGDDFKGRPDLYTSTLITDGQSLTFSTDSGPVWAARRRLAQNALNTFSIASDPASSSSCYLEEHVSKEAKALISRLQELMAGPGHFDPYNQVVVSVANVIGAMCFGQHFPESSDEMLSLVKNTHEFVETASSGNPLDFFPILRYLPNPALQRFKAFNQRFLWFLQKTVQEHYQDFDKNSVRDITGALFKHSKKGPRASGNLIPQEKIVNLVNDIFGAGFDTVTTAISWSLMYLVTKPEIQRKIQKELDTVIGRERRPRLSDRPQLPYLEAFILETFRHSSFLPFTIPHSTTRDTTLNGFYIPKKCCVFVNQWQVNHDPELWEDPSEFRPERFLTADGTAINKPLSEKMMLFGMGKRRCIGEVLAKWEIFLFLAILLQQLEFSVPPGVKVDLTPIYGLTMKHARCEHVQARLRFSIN
Procedure, shortened: (§5)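 Time- and concentration-dependent CYP inhibition assessed by an IC₅₀ shift assay in human liver microsomes.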

Cytochrome P450 2B6 [9] = target: T1, Cytochrome P450 2B6; assay: Time-dependent inhibition of CYP2B6 in human liver microsomes; format: ADME; procedure, shortened: as §5
Cytochrome P450 2C8 = target: T4, Cytochrome P450 2C8 (Homo sapiens, UniProt P10632); assay: Time-dependent inhibition of CYP2C8 in human liver microsomes; format: ADME; procedure, shortened: as §5
T4 sequence (P10632 whole entry): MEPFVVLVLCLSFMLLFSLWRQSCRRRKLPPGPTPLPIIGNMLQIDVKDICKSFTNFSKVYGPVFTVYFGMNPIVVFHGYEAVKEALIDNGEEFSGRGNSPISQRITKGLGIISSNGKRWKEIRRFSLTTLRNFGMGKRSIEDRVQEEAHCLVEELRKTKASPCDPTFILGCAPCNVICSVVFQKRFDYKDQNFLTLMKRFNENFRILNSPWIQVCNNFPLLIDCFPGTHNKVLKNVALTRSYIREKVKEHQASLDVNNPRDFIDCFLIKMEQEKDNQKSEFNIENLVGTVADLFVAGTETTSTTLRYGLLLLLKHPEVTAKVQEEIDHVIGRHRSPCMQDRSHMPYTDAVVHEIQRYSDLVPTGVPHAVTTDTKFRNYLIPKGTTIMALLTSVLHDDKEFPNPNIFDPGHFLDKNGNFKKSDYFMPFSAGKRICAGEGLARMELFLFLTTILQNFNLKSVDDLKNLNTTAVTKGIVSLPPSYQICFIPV

Cytochrome P450 2C9 = Cytochrome P450 2C9 (Homo sapiens, UniProt P11712); assay: Time-dependent inhibition of CYP2C9 in human liver microsomes; format: ADME; procedure, shortened: as §5
Cytochrome P450 3A4 [10] = target: T2, Cytochrome P450 3A4; assay: Time-dependent inhibition of CYP3A4 in human liver microsomes; format: ADME; procedure, shortened: as §5
Hepatocyte = assay: Metabolic stability in cryopreserved human hepatocytes assessed as GSH adduct formation; format: ADME, cell-based
Procedure, shortened: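 Incubation in NADPH-supplemented human liver microsomes or cryopreserved human hepatocytes, examined for glutathione adduct formation.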

[11] = Drug excretion in cynomolgus monkey urine at 1 mg/kg, iv; format: ADME, organism-based, Macaca fascicularis; conditions: read-out: Drug excretion
Procedure, shortened: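 Male animals (beagle dogs 12 kg, Wistar-Han rats 250 g, cynomolgus monkeys 7 kg), fasted overnight and fed 1.0 or 2.0 h after dosing, water ad libitum. Dosed iv at 1 mg/kg in saline or 12% sulfobutyl ether β-cyclodextrin. Fraction of the iv dose excreted unchanged in urine.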

[12] = Drug metabolism assessed as formation of 5-(2,4-dimethoxyphenyl)-7-oxo-2,3,4,7-tetrahydrooxazolo[3,2-a]pyrimidin-4-ium at 10 uM after 60 mins by LC-MS/MS analysis in presence of human MPO/H2O2/Cl-; format: physicochemical; conditions: 1 h
Procedure, shortened: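 Also incubated at 10 μM in a human MPO/H₂O₂/Cl⁻ system. Parent and cyclic ether product tracked by LC−MS/MS using retention time and MH⁺.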

T2 sequence (P08684 whole entry): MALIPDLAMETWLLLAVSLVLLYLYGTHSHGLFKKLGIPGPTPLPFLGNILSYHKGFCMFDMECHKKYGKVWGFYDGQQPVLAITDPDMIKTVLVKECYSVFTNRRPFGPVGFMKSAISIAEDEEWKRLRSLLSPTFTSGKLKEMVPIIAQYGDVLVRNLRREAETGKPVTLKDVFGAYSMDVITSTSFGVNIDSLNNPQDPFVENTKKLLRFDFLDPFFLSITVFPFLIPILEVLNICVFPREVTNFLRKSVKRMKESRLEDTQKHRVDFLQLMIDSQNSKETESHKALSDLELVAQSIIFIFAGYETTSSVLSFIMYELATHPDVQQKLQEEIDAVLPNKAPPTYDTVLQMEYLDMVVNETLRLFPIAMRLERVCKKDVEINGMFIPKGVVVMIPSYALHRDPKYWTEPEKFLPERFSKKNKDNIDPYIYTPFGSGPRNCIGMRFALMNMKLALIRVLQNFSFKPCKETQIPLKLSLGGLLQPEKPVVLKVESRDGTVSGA
Sequence of Cytochrome P450 2C9 (P11712 whole entry): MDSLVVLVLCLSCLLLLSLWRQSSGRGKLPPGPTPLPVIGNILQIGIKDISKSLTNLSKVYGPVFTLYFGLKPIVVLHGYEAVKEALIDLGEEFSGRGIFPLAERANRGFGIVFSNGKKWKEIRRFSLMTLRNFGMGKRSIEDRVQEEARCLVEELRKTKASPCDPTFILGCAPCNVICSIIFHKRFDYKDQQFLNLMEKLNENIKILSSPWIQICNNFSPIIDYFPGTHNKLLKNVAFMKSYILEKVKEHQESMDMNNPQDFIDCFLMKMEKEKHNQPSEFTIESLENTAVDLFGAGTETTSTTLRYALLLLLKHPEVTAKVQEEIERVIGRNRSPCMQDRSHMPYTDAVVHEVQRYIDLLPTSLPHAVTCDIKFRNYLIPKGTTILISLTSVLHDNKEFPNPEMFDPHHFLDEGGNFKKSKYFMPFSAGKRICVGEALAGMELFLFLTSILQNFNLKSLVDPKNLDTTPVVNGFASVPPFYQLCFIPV

Row | Drug metabolism [12] | Compound | clearance [1] | half-life [2] | Tmax [3] | Tmax [4] | fraction unbound at 2 µM [5] | fraction unbound at 2 µM [6] | IC50 (Cytochrome P450 2B6 [7]) | IC50 (Cytochrome P450 3A4 [8]) | IC50 (Cytochrome P450 1A2) | IC50 (Cytochrome P450 2B6 [9]) | IC50 (Cytochrome P450 2C8) | IC50 (Cytochrome P450 2C9) | IC50 (Cytochrome P450 3A4 [10]) | Stability (Hepatocyte) | dose excreted [11]
1 | – | COc1ccc(Cl)cc1-c1cc(=O)[nH]c(=S)n1CC(N)=O [PF-06282999] | 10.3 mL/min/kg | 1.36 h | 1 h | 1.5 h | 0.451 | 0.46 | > 100 µM | > 100 µM | > 100 µM | > 100 µM | > 100 µM | > 100 µM | > 100 µM | Stable | 26%
2 | metabolite_detected | COc1ccc(-c2cc(=O)[nH]c(=S)n2CCO)c(OC)c1 | – | – | – | – | – | – | – | – | – | – | – | – | – | – | –
